Assay outcomes as filed in PubChem BioAssay.
Rpn11 inh: blocks the human proteasome subunit Rpn11; O00487; human 26S proteasome, Ub4-pepOG fluorescence polarization; 20S core pre-blocked with epoxomicin; inhibition, % at 20 µM; 0.59% of 360,000 active;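 active = inhibition at 20 µM, scaled to each plate's controls, above about 33%, limit read from the data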
Xi reactivation: activators of X-chromosome reactivation in mouse fibroblasts. 0.055% of 360,000 active. XiGFP mouse fibroblasts, % GFP-positive cells imaging, 3 d; cells co-treated with 5-aza-dC sensitizer; scaled so ellipticine positive control = 100%. activation, % at 7.58 µM;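 active = mean normalized replicate activation at least 10% and every replicate at or above 10%; inconclusive = only one of the two criteria met; inactive = mean below 10% and not all replicates reach 10%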;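 also: 0% = median of on-plate neutral control wells and 100% = ellipticine 6 µM median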
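System: SV40-immortalized XiGFP fibroblast cells, line 68-5-11 / Incubation: 3-day compound exposure, then 15 min fixation at room temperature / Compound: single concentration per compound, delivered by pin transfer / Buffer or medium: DMEM plus 5-aza-dC sensitizer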
aDG glyco act: alpha-DG glycosylation activation. Pro5-aDG cells, alpha-DG glycosylation AlphaScreen (IIH6); 0% Pro5, 100% B10-LARGE cell signal. activation, % at 10 µM. 0.22% of 360,000 active. AID 624168;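 active = activation of at least 8% versus controls, or a plate z-score of at least 8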;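 also: Pro5 are CHO cells carrying HIG-tagged alpha-DG that lacks glycosylation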
HNF4A DNA FP: change in binding of human HNF4 alpha to DNA; HNF4a-FITC DNA binding, fluorescence polarization, 1 h; 0.3% of 360,000 active; activity change, % at 10 µM; P41235; in the data active = activity change above about 30%, passing the limit was not always enough
Target sequence (P41235 whole entry, looked up): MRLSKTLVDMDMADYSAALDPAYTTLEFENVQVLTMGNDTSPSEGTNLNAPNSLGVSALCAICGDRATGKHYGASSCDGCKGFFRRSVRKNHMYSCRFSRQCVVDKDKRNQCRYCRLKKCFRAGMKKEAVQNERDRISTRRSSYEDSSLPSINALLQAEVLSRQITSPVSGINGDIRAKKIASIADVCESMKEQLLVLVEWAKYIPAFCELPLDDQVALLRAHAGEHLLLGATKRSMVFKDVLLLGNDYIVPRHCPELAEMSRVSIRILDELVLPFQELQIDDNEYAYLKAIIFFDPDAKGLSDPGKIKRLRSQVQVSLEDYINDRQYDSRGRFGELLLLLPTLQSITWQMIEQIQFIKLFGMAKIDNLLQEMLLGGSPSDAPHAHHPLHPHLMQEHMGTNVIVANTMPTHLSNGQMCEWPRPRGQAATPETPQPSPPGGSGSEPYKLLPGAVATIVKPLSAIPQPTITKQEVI
TPT1 inhibitor: C. albicans TPT1 enzyme inhibition; inhibition, % at 5 µM; 0.81% of 300,000 active; recombinant caTPT1, FP RNA substrate dephosphorylation; AID 1962;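 active = inhibition above the mean of all tested compounds plus 3 SD, set per screening campaign, cut at about 24% in these data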;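 also: plate controls were DMSO alone for no effect and ferristatin control at 100 nM for full effect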
CSN deneddyl inh: inhibitors of human CSN-mediated cullin deneddylation | 0.38% of 360,000 active | Q92905 | Purified CSN, SCF-Nedd8-OG deneddylation, fluorescence polarization | AID 651999 | inhibition, % at 12.5 µM;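 active = pattern-corrected inhibition above about 35%, with an unprinted fluorescence ratio check between 0.5 and 1.5, limit read from the data, passing the limit was not always enough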;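 also: 0% = enzyme with substrate and 100% = substrate without enzyme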
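Material: human Csn5 produced in HEK293T cells; Input: enzyme 0.24 nM; Reagent: SCFSkp2-Nedd8OG substrate at 10 nM final; Dosing: 12.5 µM compound; Incubation: 90 min reaction at room temperature; Detection: fluorescence polarization of the substrate; Evaluation: % inhibition of substrate cleavage by Csn5; Control set: substrate-only high control, full reaction low control.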
caTPT1 confirm: confirmation of Candida albicans TPT1 inhibitors. shares compounds with TPT1 inhibitor. recombinant caTPT1, fluorescence polarization, RNase T1 coupled. inhibition, % at 5 µM. 74% of 2,400 active;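 active = inhibition above the primary screen limit, the mean inhibition of all tested compounds plus 3 SD, cut at about 25% in these data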
RNase T1 inh: RNase T1 inhibition in TPT1 counter-screen | shares compounds with TPT1 inhibitor | RNase T1 cleavage, fluorescence polarization, 1536-well | inhibition, % at 5 µM | 83% of 2,400 active | AID 2153;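 active = inhibition above the solvent-only control well mean plus 3 SD, limit set per screening run, cut at about 23% in these data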;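 also: plate controls were DMSO wells with enzyme for no effect and wells without RNase T1 for full effect; inhibitors block cleavage so intact labeled substrate keeps polarization high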
Target sequence (P00651 whole entry, looked up): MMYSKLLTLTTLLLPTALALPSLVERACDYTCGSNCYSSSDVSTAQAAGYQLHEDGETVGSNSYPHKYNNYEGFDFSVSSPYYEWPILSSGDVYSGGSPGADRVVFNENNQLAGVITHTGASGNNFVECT
An asterisk follows results filed as active; ? = inconclusive; . = not tested or not shown. Sampled rows, rich in hits. Any-hit rate of the full collection: about 1.3%.

SMILES | Rpn11 inh | Xi reactivation | aDG glyco act | HNF4A DNA FP | TPT1 inhibitor | CSN deneddyl inh | caTPT1 confirm | RNase T1 inh
C[C@@H]1CN([C@@H](C)CO)C(=O)Cc2cc(NS(=O)(=O)c3ccc(Cl)cc3)ccc2O[C@@H]1CN(C)CC1CCCCC1 | . | 0 | . | . | . | . | . | .
Cc1ccc(-c2nc(CN3CCCCC3c3cccc(F)c3)c(C)o2)o1 (stereo unspecified) | 28 | 0 | 0 | 19 | 33* | 9 | 23 | 30*
Cc1ccc(O)c(C(=O)c2cc(C#N)c3nc4ccccc4n3c2)c1 | . | 0 | 0 | 81 | 39* | 6 | 59* | 72*
CCOC(=O)/C=c1\s/c(=C\c2ccccc2C)c(=O)n1CC(=O)NCc1ccc2c(c1)OCO2 | 36 | 0 | 0 | 11 | 41* | 10 | 30* | 43*
C[C@@H]1CN([C@H](C)CO)C(=O)c2ccccc2-c2ccccc2CO[C@@H]1CN(C)CC1CC1 | . | 0 | . | . | . | . | . | .
O=C(O)C(=O)/C(=C\c1cccc(Cl)c1)c1ccc2ccccc2n1 | 27 | 0 | 0 | 0 | 30* | 0 | 42* | 58*
CCCN1CCc2c(sc(NC(=S)NC(=O)c3ccccc3)c2C#N)C1 | . | 7 | 0 | 93 | 88* | -98 | 62* | 71*
CCN(CC)c1ccc(/C=c2/sc3nnc(-c4ccccc4C)n3c2=O)cc1 | . | . | 0 | 24 | 109* | -40 | 165* | 167*
CCC(=O)Nc1ccc2c(c1)C(=O)N(C)C[C@H](OC)[C@H](C)CN(Cc1ccccn1)[C@@H](C)CO2 | . | 0 | . | . | . | . | . | .
CCOc1ccc(C2NC(=O)C(C#N)=C(S)N2c2cccc(C)c2)cc1OC (stereo unspecified) | 0 | 0 | 0 | 4 | -3 | -1 | . | .
CO[C@H]1CN(C)C(=O)c2ccc(NC(C)=O)cc2OC[C@H](C)N(CC2CCCCC2)C[C@@H]1C | . | 0 | . | . | . | . | . | .
CC(=Nc1ccc(O)cc1)c1sc2ccccc2c1O | 21 | . | 0 | 19 | 55* | 35 | 65* | 80*
O=C(COc1ccccc1[N+](=O)[O-])N/N=C/c1ccc(O)c([N+](=O)[O-])c1 | -5 | 0 | 0 | -5 | 61* | 1 | 9 | 12
CCCCc1nc2ccccc2c(N)c1CCC (tested in a mixture with another compound) | -16 | 0 | 1 | -2 | 40* | -4 | 4 | 5
COC(=O)C1CCN(S(=O)(=O)c2c(C)n(C)c(=O)n(C)c2=O)CC1 | 1 | 0 | 0 | -2 | 3 | 2 | . | .
COc1ccc2c3c([nH]c2c1)[C@@H](CO)N(C(=O)Nc1ccc(F)cc1)CC31CCN(S(=O)(=O)c2ccccc2)CC1 | . | 0 | . | . | . | . | . | .
CC(C)N1CCc2c(sc(N)c2C#N)C1 | 30 | . | 0 | 19 | 30* | 9 | 42* | 48*
COc1ccc(NC(=O)N(C)C[C@@H]2Oc3ccc(NC(=O)CCC(F)(F)F)cc3CC(=O)N([C@@H](C)CO)C[C@H]2C)cc1 | . | 0 | . | . | . | . | . | .
CS(=O)(=O)N1CC2(C1)[C@H](c1ccccc1)[C@H](CO)N2C(=O)c1ccccc1 | . | 0 | . | . | . | . | . | .
CCN(CC)c1ccc(/C=N/N=C(N)N)c(O)c1 | . | 7 | 0 | 22 | 49* | 7 | 93* | 103*
CC(C)C(=O)Nc1ccc(-c2nnc(-c3ccccc3)o2)cc1 | 9 | 0 | 0 | -1 | . | -3 | . | .
N#C/C(=C\c1ccc(-c2ccc(C(=O)O)cc2)o1)C(=O)Nc1ccc(F)cc1 | 36 | 0 | 0 | -1 | 33* | 16 | 48* | 61*
COc1cccc(C2Oc3ccccc3C3CC(c4cccs4)=NN32)c1 (stereo unspecified) | 32 | 0 | 0 | 5 | 61* | 7 | 33* | 46*
O=C(Cc1ccccc1)Nn1c(O)c(/C=C2\C=Nc3ccccc32)sc1=S | 36 | 0 | 0 | 53* | 139* | 9 | 94* | 105*
O=C(CCN1C(=O)/C(=C/c2cccs2)SC1=S)N1CCCCC1 | 30 | 0 | 0 | 10 | 33* | 8 | 34* | 46*
SMILES | Rpn11 inh | Xi reactivation | aDG glyco act | HNF4A DNA FP | TPT1 inhibitor | CSN deneddyl inh | caTPT1 confirm | RNase T1 inh
CC1CC(=O)Nc2ccccc2N1S(=O)(=O)c1ccc(Cl)cc1 (stereo unspecified) | -2 | 0 | 0 | 3 | 74* | 5 | 2 | 7
CC(=O)[C@@H]1[C@@H]2C(=O)N(C3CCCCC3)C(=O)[C@@H]2C2c3ccccc3C=CN21 (stereo partly specified) | . | . | . | . | -11 | . | . | .
O=C(O)Cc1sc(NC2CCCCC2)nc1-c1ccc(Cl)cc1 | . | 0 | 0 | 10 | 137* | 65* | 23 | 32*
CC1=NCC(C)c2c1[nH]c1ccccc21 (stereo unspecified) | 16 | . | 0 | 2 | 56* | 6 | 17 | 27*
C[C@H]1CN([C@@H](C)CO)C(=O)Cc2cc(NS(=O)(=O)c3ccc(F)cc3)ccc2O[C@@H]1CN(C)CC1CCCCC1 | . | -1 | . | . | . | . | . | .
C[C@@H]1CN([C@H](C)CO)C(=O)c2cccc(N(C)C)c2O[C@@H]1CN(C)Cc1ccc(C(=O)O)cc1 | . | 0 | . | . | . | . | . | .
C=CCSC1=N/C(=C\c2sccc2C)C(=O)S1 | 2 | . | 0 | -2 | 1 | -1 | . | .
COc1ccc(CCNC(=O)c2ccc3c(c2)NC(=O)C(CSCc2cc(C)ccc2C)N3)cc1OC (stereo unspecified) | . | . | . | . | 129* | . | 124* | 122*
COc1ccccc1NC(=O)N[C@@H]1C=C[C@H](CC(=O)N2CCC(Cc3ccccc3)CC2)O[C@H]1CO | . | 0 | . | . | . | . | . | .
COc1ccc(C(C#N)=Cc2ccccc2OC)cc1 | -3 | 1 | 0 | 0 | . | 2 | . | .
Cc1ccc(S(=O)(=O)Nc2ccc3c(c2)C(=O)N([C@@H](C)CO)C[C@H](C)[C@H](CN(C)C(=O)Nc2ccc(F)cc2)O3)cc1 | . | -1 | . | . | . | . | . | .
CCN(CC)c1ccc(/C=C/C(=O)c2ccc(Br)cc2)cc1 | . | 0 | 0 | -4 | 97* | -92 | 94* | 96*
CN(C)S(=O)(=O)c1ccc(NC(=O)CN2CCCc3ccccc32)cc1 | . | 0 | 0 | 20 | 51* | 10 | 42* | 54*
CN1C(=O)C(N=Nc2ccccc2C(=O)O)N(C)C1=S (stereo unspecified) | 21 | 0 | 0 | 14 | 41* | 8 | 41* | 61*
COc1cc(C(=O)N2C[C@H]3CON(C)[C@H]3C[C@H]2c2ccc(N3CCCCC3)cc2)cc(OC)c1OC | 37 | 0 | 0 | 29 | . | 7 | . | .
CCCCCCC(=O)Nc1ccc(C(=O)N/N=C/c2cccnc2)cc1 | 1 | . | 0 | 5 | -1 | -2 | . | .
